Measured values published in publication PMC4335298 (Genes & Development, 2015).

Experiments:
[1] = molecular target: hTLX (construct of the size exclusion chromatography not stated) (human) (UniProt Q9Y466); assay: SEC
[2] = Size exclusion chromatography of hTLX
[3] = system: Gal4 transcriptional activity; assay: Gal4 reporter repression assay with Gal4-fused receptor LBDs; type: cell-based; conditions: Gal4-fused receptor LBD, cell reporter assay, AD293 cells
Outline: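 AD293 cells were cotransfected with Gal4-DBD fusions of the hTLX LBD (residues 182–385; H12 deletion residues 182–371) or the dTLX LBD (residues 229–472), wild type or mutant, plus a luciferase reporter. Repression fold is RLU with Gal4 alone relative to RLU with the Gal4-receptor fusion. Expression was checked by anti-Gal4 Western blot. Values are SD, n = 3, with at least two repeats, and groups were compared by two-tailed Student's t-test.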

[4] = system: SHP full-length (NP_035980); assay: Coimmunoprecipitation with SHP; type: binding, mouse; conditions: Co-IP, Flag/HA fusions, Western blot

Molecule: hTLX (construct of the size exclusion chromatography not stated) (from UniProt Q9Y466-1 1-385) (natural protein)
- stoichiometry N [1]: 2

Molecule: hTLX: human TLX (NP_003260)
- Oligomeric state in solution [2]: formed a dimer in solution

B1: COUP-TF2∆H12: human COUP-TF2 residues 76–258, helix H12 deleted (protein, UniProt P24468 76-258, looked up, fragment)
chain: HIECVVCGDKSSGKHYGQFTCEGCKSFFKRSVRRNLSYTCRANRNCPIDQHHRNQCQYCRLKKCLKVGMRREAVQRGRMPPTQPTHGQFALTNGDPLNCHSYLSGYISLLLRAEPYPTSRFGSQCMQPNNIMGIENICELAARMLFSAVEWARNIPFFPDLQITDQVALLRLTWSELFVLNAA
modifications: ligand-binding domain, H12 deleted
- Repressor activity (in words) [3]: compromised its repressor activity

B2: Atrophin-2: Atrophin-2 (NP_001036046, residues 1087–1566) (protein)
chain: AAKASSSAHEGRLSDPQLSGPGHMRPSFEPPPTTIAAVPPYIGPDTPALRTLSEYARPHVMSPTNRNHPFYMPLNPTDPLLAYHMPGLYNVDPTIRERELREREIREREIRERELRERMKPGFEVKPPELDPLHPATN
modifications: left off: Gal4 DNA-binding domain, end not stated, kept
- Interaction with SHP [4]: able to interact
